Measured values taken from ChEMBL document CHEMBL4513216, “Probing the Open Global Health Chemical Diversity Library for Multistage-Active Starting Points for Next-Generation Antimalarials” (ACS Infect Dis, 2020).

experiment: Toxicity liver stage against HepG2, at 10uM; type: cell-based; design: test concentration 10 uM, cell line HepG2-A16-CD81EGFP; settings: human, HepG2-A16-CD81EGFP cells; read-out: INHIBITION
Method in brief: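 Uninfected HepG2-A16-CD81EGFP cells, 3 × 10^3 per well, 1536-well, plated on prespotted compound at 10 μM final, parasite-free screening media added to match infected plates; puromycin 10 μM positive, DMSO 0.5% negative; run in parallel with 48 h PbLuc assay at 37 °C, 5% CO2; viability by CellTiter-Glo luminescence, normalized to controls.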

| SMILES | cytotoxicity at 10 µM |
| --- | --- |
| CCN(CC)CCNC(=O)CCc1c(C)nn(-c2ccc(Cl)cc2)c1C | -5.93% |
| O=C1CSC(c2ccsc2)c2c(n(C3CCCC3)[nH]c2=O)N1 (stereo unspecified) | -11.6% |
| COCCn1ccc2c(C(=O)NC3CN4CCC3CC4)cccc21 (stereo unspecified) | -51.6% |
| Cc1ccc(NC(=O)c2nc3c(s2)CCCN3C(C)C)cn1 | 0.93% |
| CN(c1ncc(C(=O)NCc2ccccc2)c(N)n1)C1CCCCC1 | -4.31% |
| Cc1ccnn1CC(=O)Nc1cc(-c2ccncc2)[nH]n1 | -4.34% |
| Cn1ccnc1-c1nc(NC2CCCC2)ncc1-c1cccc(F)c1 | 14.1% |
| O=C(COc1ccccc1F)N1CCCCC1c1ccn2ccnc2n1 (stereo unspecified) | -8.52% |
| O=C(C1CCCC1)N1CCCC(c2cccc(-n3ccnc3)n2)C1 (stereo unspecified) | -5.52% |
| Cc1ccc(-n2nnnc2SCN2CCCCC2=O)cc1C | -46.6% |
| COc1ccc(C2CCN(CCCC#N)CC2)cc1 | -9.89% |
| O=C(NCc1nnc2ccccn12)N1CCOC(c2cccs2)C1 (stereo unspecified) | 1.64% |
| CC(C)c1ncc2c(n1)CN(c1ncnc3[nH]ccc13)CC2 | -3.28% |
| N#Cc1ccccc1N1CCCN(CC(=O)Nc2ccccc2Cl)CC1 | 1.11% |
| CCCn1cc(CNCC(c2ccc(C)s2)N2CCOCC2)cn1 (stereo unspecified) | -0.248% |
| COc1cc(CNC(C)c2cccc(Cl)c2)cc(OC)c1OC (stereo unspecified) | 5.02% |
| CCC(CNC(=O)c1ccccc1OC)N1CCc2ccccc2C1 (stereo unspecified) | 12% |
| CN(CCCc1n[nH]c(N)c1C#N)C(=O)Nc1cc(Cl)cc(Cl)c1 | 11.1% |
| OCc1cc2ccccc2nc1NCC1CCN(CC(F)(F)F)C1 (stereo unspecified) | -55.7% |
| CCNC(=O)N(C)C(c1cccnc1)C(C)C (stereo unspecified) | -10.2% |
| CC(NCc1cccs1)c1ccc(OCc2nccn2C)cc1 (stereo unspecified) | -7.88% |
| CC1CN(C(=O)c2cscn2)c2ccccc2S1 (stereo unspecified) | 6.43% |
| O=C(Cc1ccsc1)N1C[C@H]2CCC[C@@]2(COCc2ccccn2)C1 | -102% |

| SMILES | cytotoxicity at 10 µM |
| --- | --- |
| c1csc(COC[C@H]2CCC[C@]23CN(Cc2ccoc2)CCO3)n1 | -67.3% |
| O=c1[nH][nH]cc1-c1ccnc(NCCc2cccc(O)c2)n1 | -7.83% |
| C[C@@H]1CN(C2CCN(Cc3cnc(-c4cccs4)nc3)CC2)C[C@H](C)O1 | -13.7% |
| COCCN(Cc1ccc(C)cc1)Cc1c[nH]cn1 | -42.3% |
| Nc1nc2c(c(NCc3ccc(C(=O)N4CCCC4)cc3)n1)CCCC2 | 21.1% |
| COc1ccc(Oc2ccc(C(F)(F)F)cn2)cc1CN1CCCC1 | -5.62% |
| COCCN(C)C(=O)c1ccccc1-n1cccn1 | -4.57% |
| CN(Cc1nccs1)C1CCN(c2cccc(-c3cscn3)c2)CC1 | -1.26% |
| Cn1ncc2c(N3CCCC4(CCNC4)C3)nc(C(C)(C)C)nc21 (stereo unspecified) | -45.8% |
| COc1ccc(-n2ncc(C(C)NC3Cc4ccccc4C3)c2C)cc1 (stereo unspecified) | -6.32% |
| COCCN1CCN(Cc2ccncc2)[C@H]2CS(=O)(=O)C[C@H]21 | -10.2% |
| CC1CN(C)CCN1C(=O)c1ccn(-c2ccccc2)n1 (stereo unspecified) | 0.533% |
| O=C(COCC(F)(F)F)NS(=O)(=O)c1ccc2c(c1)OCCCO2 | -6.8% |
| CCN(Cc1ccccc1)C(=O)CN1CCCC(Cn2cncn2)C1 (stereo unspecified) | 0.421% |
| Cc1nc(CN(C)C2CCN(CC3CCCCC3)C2)no1 (stereo unspecified) | -7.49% |
| CNC(=O)COc1ccccc1CNC1CCc2ncnn2C1 (stereo unspecified) | -13.6% |
| CCn1ncc2c1CCCC2NCC1=Cc2ccccc2OC1 (stereo unspecified) | -4.31% |
| CN1CCCc2cc(CNC(=O)c3ccncc3)ccc21 | 7.03% |
| Fc1ccc(F)c(CN2CCC(c3cc4ncccc4cn3)CC2)c1 | -5.14% |
| Cc1ccsc1CN1C[C@@H]2COC[C@]2(CNC(=O)c2ccco2)C1 | -95.5% |
| Cn1cnc2c1C(COCC1CC1)CN(Cc1ccc3c(c1)OCO3)C2 (stereo unspecified) | -12% |
| Cn1ccnc1C(=O)N[C@@H]1CN(CC2CCOCC2)[C@@H]2CCCO[C@@H]21 | -97.8% |
| COc1no[n+]([O-])c1-c1ccccc1 | 8.2% |
